ChEMBL document CHEMBL3046214, “Friedelane triterpenes from Celastrus vulcanicola as photosynthetic inhibitors” (J Agric Food Chem, 2010)
Blank lines part the entries; values can stand above or below the molecule they belong to. Calls of active or inactive are those of the source. No cut-off for these calls is given here.

Tests used:
Spinacia oleracea [1] = assay: Inhibition of photophosphorylation in Spinacia oleracea (spinach) leaves chloroplasts by titrimetry; assay type: functional
Method in brief: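 Intact spinach chloroplasts (20 μg Chl/mL) were osmotically broken in 3 mL of weakly buffered medium: 100 mM sorbitol, 10 mM KCl, 5 mM MgCl2, 0.5 mM KCN, 1 mM tricine-KOH pH 8.0, 50 μM MV and 1 mM ADP. ATP synthesis was taken from the medium alkalization rate in the linear part of illumination, calibrated by HCl back-titration, as μmol ATP (mg Chl)-1 h-1. I50 was obtained from concentration-activity plots; three replicates.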

Lolium perenne [2] = assay: Inhibition of photosynthetic efficiency in Lolium perenne (perennial ryegrass) at 200 uM measured 24 to 72 hr post compound application; assay type: functional
Method in brief: (§1)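 Greenhouse L. perenne sprayed 18 days after emergence (20 mM DMSO stock diluted into 0.05% Tween-20; vehicle-sprayed controls). Leaves dark-adapted 15 min, then excited with 3000 μmol photons m-2 s-1 red light (650 nm) from three LEDs. OJIP transients recorded at room temperature with a Handy PEA. PI(abs) and other parameters are shown on radar plots normalized to control.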

Lolium perenne [3] = assay: Inhibition of photosynthetic efficiency in Lolium perenne (perennial ryegrass) at 100 uM measured 72 hr post compound application; assay type: functional; method in brief: as §1
Lolium perenne [4] = assay: Inhibition of photosynthetic efficiency in Lolium perenne (perennial ryegrass) at 100 uM measured 24 hr post compound application; assay type: functional; method in brief: as §1
Lolium perenne [5] = assay: Inhibition of photosynthetic efficiency in Lolium perenne (perennial ryegrass) at 100 uM measured 48 hr post compound application; assay type: functional, organism-based; method in brief: as §1
Spinacia oleracea [6] = assay: Effect on photosynthesis efficiency in Spinacia oleracea (spinach) leaves freshly lysed chloroplasts assessed as change in chlorophyll a fluorescence at 150 to 450 uM; assay type: functional
Method in brief: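 Freshly lysed spinach thylakoids (20 μg Chl) were placed on filter paper with a dot-blot apparatus and dipped in 3 mL basal electron transport medium without MV, containing compound. After 5 min dark adaptation, fluorescence was excited with 3000 μmol m-2 s-1 650 nm LED light (2 s pulse) at room temperature. Wt = (Ft−F0)/(FJ−F0), difference from control used for K-band; five replicates.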

[7] = molecular target: Photosystem II protein D1 (Spinacia oleracea) (UniProt P69560); assay: Inhibition of uncoupled photosystem II electron transport and partial reactions in Spinacia oleracea (spinach) leaves assessed as electron transport rate from water to DCPIP at 300 uM measured per mg of chlorophyll relative to untreated control; design: scale not given: the % may be the effect or the level left
[8] = molecular target: Photosystem II protein D1 (Spinacia oleracea) (UniProt P69560); assay: Inhibition of uncoupled photosystem II electron transport and partial reactions in Spinacia oleracea (spinach) leaves assessed as electron transport rate from water to DCPIP at 200 uM measured per mg of chlorophyll relative to untreated control; design: scale not given: the % may be the effect or the level left
[9] = molecular target: Photosystem II protein D1 (Spinacia oleracea) (UniProt P69560); assay: Inhibition of uncoupled photosystem II electron transport and partial reactions in Spinacia oleracea (spinach) leaves assessed as electron transport rate from water to DCPIP at 100 uM measured per mg of chlorophyll relative to untreated control; design: scale not given: the % may be the effect or the level left
[10] = molecular target: Photosystem II protein D1 (Spinacia oleracea) (UniProt P69560); assay: Inhibition of uncoupled photosystem II electron transport and partial reactions in Spinacia oleracea (spinach) leaves assessed as electron transport rate from water to SiMo at 300 uM measured per mg of chlorophyll relative to untreated control; design: scale not given: the % may be the effect or the level left
Method in brief: (§2)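 Uncoupled partial PSII reaction from water to silicomolybdate, run in the PSII medium (sorbitol, KCl, MgCl2, KCN, 15 mM tricine-KOH pH 8.0, 6 mM NH4Cl, 20 μg Chl/mL, 1 min light). DCBQ/DBMIB were replaced by 200 μM SiMo plus 10 μM DCMU. Rates are in μequiv e-/h mg Chl, relative to control, three replicates.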

[11] = molecular target: Photosystem II protein D1 (Spinacia oleracea) (UniProt P69560); assay: Inhibition of uncoupled photosystem II electron transport and partial reactions in Spinacia oleracea (spinach) leaves assessed as electron transport rate from water to SiMo at 200 uM measured per mg of chlorophyll relative to untreated control; design: scale not given: the % may be the effect or the level left; method in brief: as §2
[12] = molecular target: Photosystem II protein D1 (Spinacia oleracea) (UniProt P69560); assay: Inhibition of uncoupled photosystem II electron transport and partial reactions in Spinacia oleracea (spinach) leaves assessed as electron transport rate from water to SiMo at 100 uM measured per mg of chlorophyll relative to untreated control; design: scale not given: the % may be the effect or the level left; method in brief: as §2
[13] = molecular target: Photosystem II protein D1 (Spinacia oleracea) (UniProt P69560); assay: Inhibition of uncoupled photosystem II electron transport and partial reactions in Spinacia oleracea (spinach) leaves assessed as electron transport rate from water to DCBQ at 300 uM measured per mg of chlorophyll relative to untreated control; design: scale not given: the % may be the effect or the level left
Method in brief: (§3)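 Uncoupled PSII water-to-DCBQ rate: 3 mL of 100 mM sorbitol, 10 mM KCl, 5 mM MgCl2, 0.5 mM KCN, 15 mM tricine-KOH pH 8.0, with 100 μM DCBQ, 1 μM DBMIB, 6 mM NH4Cl and chloroplasts at 20 μg Chl/mL, illuminated 1 min. Rates are in μequiv e-/h mg Chl, percent of control, three replicates.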

[14] = molecular target: Photosystem II protein D1 (Spinacia oleracea) (UniProt P69560); assay: Inhibition of uncoupled photosystem II electron transport and partial reactions in Spinacia oleracea (spinach) leaves assessed as electron transport rate from water to DCBQ at 200 uM measured per mg of chlorophyll relative to untreated control; design: scale not given: the % may be the effect or the level left; method in brief: as §3
[15] = molecular target: Photosystem II protein D1 (Spinacia oleracea) (UniProt P69560); assay: Inhibition of uncoupled photosystem II electron transport and partial reactions in Spinacia oleracea (spinach) leaves assessed as electron transport rate from water to DCBQ at 100 uM measured per mg of chlorophyll relative to untreated control; design: scale not given: the % may be the effect or the level left; method in brief: as §3
[16] = molecular target: Photosystem II protein D1 (Spinacia oleracea) (UniProt P69560); assay: Inhibition of uncoupled photosystem II electron transport and partial reactions in Spinacia oleracea (spinach) leaves assessed as electron transport rate from water to DCPIP at 50 uM measured per mg of chlorophyll relative to untreated control; design: scale not given: the % may be the effect or the level left
[17] = molecular target: Photosystem II protein D1 (Spinacia oleracea) (UniProt P69560); assay: Inhibition of uncoupled photosystem II electron transport and partial reactions in Spinacia oleracea (spinach) leaves assessed as electron transport rate from water to SiMo at 50 uM measured per mg of chlorophyll relative to untreated control; design: scale not given: the % may be the effect or the level left; method in brief: as §2
Spinacia oleracea [18] = assay: Increase in Magnesium-transporting ATPase activity in Spinacia oleracea (spinach) leaves chloroplasts thylakoids at 200 uM
Method in brief: (§4)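 Spinach chloroplasts were isolated in 350 mM sorbitol, 5 mM ascorbate, 20 mM MES pH 6.5, centrifuged at 3000g for 60 s, washed, and resuspended in 35 mM HEPES pH 7.6. Light-triggered Mg2+-ATPase activity of thylakoid membranes was measured as released inorganic phosphate. Ammonium chloride served as positive control.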

Spinacia oleracea [19] = assay: Increase in Magnesium-transporting ATPase activity in Spinacia oleracea (spinach) leaves chloroplasts thylakoids at 300 uM; method in brief: as §4
[20] = molecular target: Photosystem II protein D1 (Spinacia oleracea) (UniProt P69560); assay: Inhibition of uncoupled photosystem II electron transport and partial reactions in Spinacia oleracea (spinach) leaves assessed as electron transport rate from water to DCBQ at 50 uM measured per mg of chlorophyll relative to untreated control; design: scale not given: the % may be the effect or the level left; method in brief: as §3
Spinacia oleracea [21] = assay: Inhibition of basal electron transport from water to MV in Spinacia oleracea (spinach) leaves chloroplasts up to 300 uM using Clark type electrode system based method; assay type: functional, organism-based
Spinacia oleracea [22] = assay: Inhibition of uncoupled electron transport from water to MV in Spinacia oleracea (spinach) leaves chloroplasts up to 300 uM using Clark type electrode system based method; assay type: functional, organism-based
Method in brief: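 Water-to-MV electron transport measured with a Clark electrode in the basal medium (20 μg Chl/mL, 50 μM MV, 15 mM tricine-KOH pH 8.0, 1 min illumination), with 6 mM NH4Cl added as uncoupler.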

Spinacia oleracea [23] = assay: Inhibition of phosphorylating noncyclic electron transport from water to MV in Spinacia oleracea (spinach) leaves chloroplasts up to 300 uM using Clark type electrode system based method; assay type: functional
Method in brief: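 Clark-electrode measurement of water-to-MV electron flow in the basal medium (sorbitol, KCl, MgCl2, 0.5 mM KCN, 50 μM MV, 15 mM tricine-KOH pH 8.0; 20 μg Chl/mL; 1 min light), with 1 mM ADP and 3 mM KH2PO4 added.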

Spinacia oleracea [24] = assay: Increase in Magnesium-transporting ATPase activity in Spinacia oleracea (spinach) leaves chloroplasts thylakoids at 100 uM; method in brief: as §4
Physalis ixocarpa [25] = assay: Effect on biomass production in Physalis ixocarpa assessed as plant dry weight at 200 uM measured 14 days post compound application relative to untreated control; assay type: functional
Method in brief: (§5)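 Greenhouse-grown plants (pots, watered daily, 25 to 30 °C) of similar size, sprayed at 15 (P. ixocarpa) or 18 (L. perenne) days after emergence. Compound taken from a 20 mM DMSO stock into aqueous 0.05% w/v Tween-20; controls were sprayed with water containing the same DMSO and Tween-20. Plants harvested at ground level, oven-dried at 65 °C to constant weight, then weighed.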

Physalis ixocarpa [26] = assay: Effect on biomass production in Physalis ixocarpa assessed as plant dry weight at 100 uM measured 14 days post compound application relative to untreated control; assay type: functional; method in brief: as §5
Lolium perenne [27] = assay: Effect on biomass production in Lolium perenne (perennial ryegrass) assessed as plant dry weight at 100 uM measured 14 days post compound application relative to untreated control; assay type: functional; method in brief: as §5
Lolium perenne [28] = assay: Effect on biomass production in Lolium perenne (perennial ryegrass) assessed as plant dry weight at 200 uM measured 14 days post compound application relative to untreated control; assay type: functional; method in brief: as §5
Physalis ixocarpa [29] = assay: Effect on photosynthetic efficiency in Physalis ixocarpa intact leaves assessed as increase in PI(abs) level at 100 uM measured 72 hr post compound application; assay type: functional; conditions: in the assay text read “at 200 uM” for “at 100 uM”
Method in brief: (§6)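 P. ixocarpa plants sprayed 15 days after emergence (greenhouse, 25-30 °C; 20 mM DMSO stock diluted into 0.05% Tween-20; vehicle-sprayed controls). Leaves dark-adapted 15 min, then excited with 650 nm red LED light at 3000 μmol photons m-2 s-1. Chl a OJIP transients recorded with a Handy PEA at room temperature. PI(abs) is normalized to control; K-, J- and I-bands come from variable fluorescence difference curves; five replicates.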

Physalis ixocarpa [30] = assay: Inhibition of photosynthetic efficiency in Physalis ixocarpa intact leaves assessed as loss of K-bands at 200 uM measured 72 hr post compound application; assay type: functional, organism-based; method in brief: as §6
Physalis ixocarpa [31] = assay: Inhibition of photosynthetic efficiency in Physalis ixocarpa intact leaves assessed as reduction in PI(abs) level at 100 uM measured 72 hr post compound application; assay type: functional; method in brief: as §6
Physalis ixocarpa [32] = assay: Inhibition of photosynthetic efficiency in Physalis ixocarpa intact leaves assessed as reduction in PI(abs) level at 200 uM measured 48 hr post compound application; assay type: functional; method in brief: as §6
Physalis ixocarpa [33] = assay: Inhibition of photosynthetic efficiency in Physalis ixocarpa intact leaves assessed as reduction in PI(abs) level at 100 uM measured 48 hr post compound application; assay type: functional; method in brief: as §6
Physalis ixocarpa [34] = assay: Inhibition of photosynthetic efficiency in Physalis ixocarpa intact leaves assessed as effect on OJIP transients at 100 uM measured 24 hr post compound application; assay type: functional, organism-based; method in brief: as §6

SMILES: C[C@H]1C(=O)CC[C@@H]2[C@]1(C)CC[C@H]1[C@@]2(C)CC[C@@]2(C)[C@@H]3C[C@](C)(CO)CC[C@]3(C)CC[C@]12C
inhibition (Spinacia oleracea [1]): inactive

Activity [7]: 100% | Activity [8]: 95% | Activity [9]: 108% | Activity [10]: 0% | Activity [11]: 10% | Activity [12]: 20% | Activity [13]: 44% | Activity [14]: 50% | Activity [15]: 68% | Activity [16]: 105% | Activity [17]: 60% | Activity (Spinacia oleracea [18]): 116% | Activity (Spinacia oleracea [19]): 126% | Activity [20]: 89% | IC50 (Spinacia oleracea [1]; read-out: I50): 124 µM | Activity (Spinacia oleracea [24]): 110%
SMILES: C[C@H]1C(=O)CC[C@@H]2[C@]1(C)CC[C@H]1[C@@]2(C)CC[C@@]2(C)[C@@H]3CC(C)(C)CC[C@]3(CO)CC[C@]12C [CANOPHYLLOL]
inhibition (Lolium perenne [2]): inactive | inhibition at 100 µM (Lolium perenne [3]): 15% | inhibition at 100 µM (Lolium perenne [4]): 50% | inhibition (Lolium perenne [5]): inactive | Activity (Spinacia oleracea [6]): Active | inhibition (Spinacia oleracea [21]): Active | inhibition (Spinacia oleracea [22]): Active | inhibition (Spinacia oleracea [23]): Active | Activity (Physalis ixocarpa [25]): 99% | Activity (Physalis ixocarpa [26]): 81.5% | Activity (Lolium perenne [27]): 117.1% | Activity (Lolium perenne [28]): 140.3% | Activity (Physalis ixocarpa [29]): 10% | inhibition (Physalis ixocarpa [30]): Active | inhibition at 100 µM (Physalis ixocarpa [31]): 25% | inhibition at 200 µM (Physalis ixocarpa [32]): 10% | inhibition at 100 µM (Physalis ixocarpa [33]): 10% | inhibition (Physalis ixocarpa [34]): inactive
